According to ChEMBL document CHEMBL4041461, “Discovery of 6,7-dihydro-3H-pyrano[4,3-c]isoxazol-3-ones as a new class of pathogen specific anti-leptospiral agents” (Eur J Med Chem, 2017):
≈ marks a conversion by molar mass, not a printed value. Calls of active or inactive are those of the source. No cut-off for these calls is given here.

Assays:
[1] = system: Leptospira interrogans serovar Autumnalis; test: Antibacterial activity against Leptospira interrogans serovar Autumnalis N2 at 62.5 ug/mL after 2 hrs by micro dilution assay; format: functional
How it was run: (§1)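 Preliminary screen by broth microdilution against L. interrogans serovar Autumnalis strain N2, each compound at 500, 250, 125, 62.5 and 31.25 µg/mL. Growth at each concentration was scored as resistance (R) or inhibition (I), and the MIC was taken from these scores. Triplicates.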

[2] = system: Leptospira interrogans serovar Autumnalis; test: Antibacterial activity against Leptospira interrogans serovar Autumnalis N2 at 500 ug/mL after 2 hrs by micro dilution assay; format: functional; how it was run: as §1
[3] = system: Leptospira interrogans serovar Autumnalis; test: Antibacterial activity against Leptospira interrogans serovar Autumnalis N2 at 125 ug/mL after 2 hrs by micro dilution assay; format: functional; how it was run: as §1
[4] = system: Leptospira interrogans serovar Autumnalis; test: Antibacterial activity against Leptospira interrogans serovar Autumnalis N2 at 250 ug/mL after 2 hrs by micro dilution assay; format: functional; how it was run: as §1
[5] = system: Leptospira interrogans serovar Autumnalis; test: Antibacterial activity against Leptospira interrogans serovar Autumnalis N2 at 31.25 ug/mL after 2 hrs by micro dilution assay; format: functional; how it was run: as §1
[6] = Antibacterial activity against Leptospira interrogans serovar Autumnalis N2 after 2 hrs by micro dilution assay; format: functional; settings: N2, 2 h
[7] = Antibacterial activity against Leptospira interrogans serovar Hebdomadis after 2 hrs by micro dilution assay; format: functional
[8] = Antibacterial activity against Leptospira interrogans serovar Canicola Hond Utrecht IV after 2 hrs by micro dilution assay; format: functional
[9] = Antibacterial activity against Leptospira interrogans serovar Ballum Mus 127 after 2 hrs by micro dilution assay; format: functional; settings: Mus 127, 2 h
[10] = Antibacterial activity against Leptospira interrogans serovar Pyrogenes Salinem after 2 hrs by micro dilution assay; format: functional
[11] = Antibacterial activity against Leptospira interrogans serovar Javanica Poi after 2 hrs by micro dilution assay; format: functional
[12] = Antibacterial activity against Leptospira interrogans serovar Icterohaemorrhagiae RGA after 2 hrs by micro dilution assay; format: functional
[13] = Antibacterial activity against Leptospira interrogans serovar Pomona after 2 hrs by micro dilution assay; format: functional
Leptospira interrogans [14] = test: (§2) Antibacterial activity against Leptospira interrogans serovar Semaranga after 2 hrs by micro dilution assay; format: functional
[15] = Antibacterial activity against Leptospira interrogans serovar Bataviae Swart after 2 hrs by micro dilution assay; format: functional
[16] = Antibacterial activity against Leptospira interrogans serovar Hardjo Hardjoprajitno after 2 hrs by micro dilution assay; format: functional
[17] = Antibacterial activity against Leptospira interrogans serovar Australis Ballico after 2 hrs by micro dilution assay; format: functional
[18] = Antibacterial activity against Leptospira interrogans serovar Grippotyphosa Moskva V after 2 hrs by micro dilution assay; format: functional
THP-1 [19] = test: Induction of cell death in human THP1 cells at 0.5 mM after 12 hrs by propidium iodide staining based confocal laser scanning microscopic method; settings: thp-1, 12 h, 500 µM
How it was run: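 THP-1 cells were treated for 12 h and then stained with propidium iodide. Apoptotic and necrotic cells were counted manually and expressed as a percentage. Untreated cells and tert-butylhydroperoxide served as controls. Data are mean ± SD of triplicates.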

[20] = system: Leptospira interrogans serovar Canicola; test: Antibacterial activity against Leptospira interrogans serovar Canicola PAI-1 infected cyclophosphamide-treated BALB/c mouse assessed as inhibition of bacterial renal colonization at 20 mg/kg,ip by RT-qPCR analysis; format: functional, organism-based
How it was run: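 Cyclophosphamide-treated BALB/c mice were infected with pathogenic serovar Canicola, then dosed once daily for 3 days at 5, 10 or 20 mg/kg. Controls were untreated mice and doxycycline at 5 mg/kg once daily. Leptospiral load in kidney tissue was measured by qPCR for renal colonization.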

Leptospira interrogans [21] = test: Inhibition of Leptospira rRNA gene amplification assessed as thresholod cycle by SYBR Green dye-based RT-qPCR method (reference value: 11.3)
THP-1 [22] = test: Cytotoxicity against human THP1 cells assessed as cell growth inhibition upto 25 ug/mL after 24 hrs by MTT assay; format: cell-based; settings: thp-1, 24 h
THP-1 [23] = test: Cytotoxicity against human THP1 cells assessed as cell growth inhibition at >=75 ug/mL after 24 hrs by MTT assay; format: cell-based; settings: thp-1, 24 h
THP-1 [24] = test: Induction of cell death in human THP1 cells upto 25 ug/mL after 12 hrs by propidium iodide staining based confocal laser scanning microscopic method; settings: thp-1, 12 h
How it was run: (§3)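 THP-1 cells were exposed for 12 h to a range of concentrations, then stained with propidium iodide. PI-positive apoptotic and necrotic cells were counted manually and expressed as a percentage. Controls were untreated cells and tert-butylhydroperoxide. Mean ± SD of triplicates.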

THP-1 [25] = test: Induction of cell death in human THP1 cells at >= 75 ug/mL after 12 hrs by propidium iodide staining based confocal laser scanning microscopic method; settings: thp-1, 12 h; how it was run: as §3
[26] = (§4) Antibacterial activity against Leptospira interrogans serovar Canicola PAI-1 infected cyclophosphamide-treated BALB/c mouse assessed as mouse survival at 5 mg/kg, ip administered once daily for 3 days; format: functional; settings: PAI-1, ip, 72 h
How it was run: (§5)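 Cyclophosphamide-treated (Cy-)BALB/c mice were challenged with pathogenic Leptospira Canicola. They were dosed once daily for 3 days at 5, 10 or 20 mg/kg. Controls were untreated mice and doxycycline at 5 mg/kg once daily. Survival was recorded to the end of the study period. Kidneys were checked by 16S qPCR and by re-isolation in EMJH semi-solid medium.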

[27] = Antibacterial activity against Leptospira interrogans serovar Canicola PAI-1 infected cyclophosphamide-treated BALB/c mouse assessed as mouse survival at 20 mg/kg, ip administered once daily for 3 days; format: functional; settings: PAI-1, ip, 72 h; how it was run: as §5
[28] = system: Leptospira interrogans serovar Canicola; test: Antibacterial activity against Leptospira interrogans serovar Canicola PAI-1 infected cyclophosphamide-treated BALB/c mouse assessed as inhibition of bacterial renal colonization at 20 mg/kg,ip using EMJH semi solid medium; format: functional, organism-based
How it was run: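 Kidneys came from infected cyclophosphamide-treated BALB/c mice dosed once daily for 3 days, including at 20 mg/kg, alongside untreated infected controls. Leptospires were re-isolated by culturing kidney material in semi-solid EMJH medium.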

[29] = as §2; format: functional
[30] = system: Leptospira interrogans serovar Canicola; test: as §4; format: functional; how it was run: as §5

SMILES | Activity [1] | Activity [2] | Activity [3] | Activity [4] | Activity [5] | MIC [6] [µg/mL] | MIC [7] [µg/mL] | MIC [8] [µg/mL] | MIC [9] [µg/mL] | MIC [10] [µg/mL] | MIC [11] [µg/mL] | MIC [12] [µg/mL] | MIC [13] [µg/mL] | MIC [15] [µg/mL] | MIC [16] [µg/mL] | MIC [17] [µg/mL] | MIC [18] [µg/mL] | other results
COc1cc(OC)cc(C2=C3C(=O)ON=C3CC(C)(C)O2)c1 | inactive | inactive | inactive | inactive | inactive | – | – | – | – | – | – | – | – | – | – | – | – | –
CC1(C)CC2=NOC(=O)C2=C(c2ccccc2Cl)O1 | inactive | inactive | inactive | inactive | inactive | – | – | – | – | – | – | – | – | – | – | – | – | –
CCC1=C2C(=O)ON=C2CC(C)(C)O1 | inactive | Active | inactive | Active | inactive | 250 (≈ 1280 µM) | 125 (≈ 640 µM) | 250 (≈ 1280 µM) | 250 (≈ 1280 µM) | 250 (≈ 1280 µM) | 250 (≈ 1280 µM) | 250 (≈ 1280 µM) | 250 (≈ 1280 µM) | 125 (≈ 640 µM) | 250 (≈ 1280 µM) | 250 (≈ 1280 µM) | 250 (≈ 1280 µM) | MIC (Leptospira interrogans [14]): inactive
CC(C)(C)OO [TERT-BUTYL HYDROPEROXIDE] | – | – | – | – | – | – | – | – | – | – | – | – | – | – | – | – | – | Activity (THP-1 [19]): Toxic
CC1(C)CC2=NOC(=O)C2=C(c2cccs2)O1 | inactive | Active | inactive | Active | inactive | 250 (≈ 1000 µM) | 250 (≈ 1000 µM) | 62.5 (≈ 251 µM) | 250 (≈ 1000 µM) | 125 (≈ 501 µM) | 250 (≈ 1000 µM) | 250 (≈ 1000 µM) | 250 (≈ 1000 µM) | 250 (≈ 1000 µM) | 250 (≈ 1000 µM) | 250 (≈ 1000 µM) | 250 (≈ 1000 µM) | inhibition [20]: Active; Activity (Leptospira interrogans [21]): 18.5; Activity (THP-1 [22]): Non-Toxic; MIC (Leptospira interrogans [14]): inactive; Activity (THP-1 [23]): Toxic; Activity (THP-1 [24]): Non-Toxic; Activity (THP-1 [25]): Toxic; survival at 5 mg/kg [26]: 20%; survival at 20 mg/kg [27]: 95%; inhibition [28]: Active
COc1cc(OC)c2c(O)c3c(cc2c1)OC(C)(C)CC3=O | inactive | inactive | inactive | inactive | inactive | – | – | – | – | – | – | – | – | – | – | – | – | –
CC1(C)CC2=NOC(=O)C2=C(c2ccc(Cl)cc2)O1 | inactive | Active | inactive | Active | inactive | 250 (≈ 900 µM) | 250 (≈ 900 µM) | 125 (≈ 450 µM) | 250 (≈ 900 µM) | 250 (≈ 900 µM) | 250 (≈ 900 µM) | 250 (≈ 900 µM) | 250 (≈ 900 µM) | 250 (≈ 900 µM) | 250 (≈ 900 µM) | 125 (≈ 450 µM) | 250 (≈ 900 µM) | MIC (Leptospira interrogans [14]): inactive
COc1cc(OC)c2c(O)c3c(cc2c1)OC(C)C(C)C3=O (configuration not stated) | inactive | inactive | inactive | inactive | inactive | – | – | – | – | – | – | – | – | – | – | – | – | –
CC1CC(=O)c2c(cc3ccccc3c2O)O1 (configuration not stated) | inactive | Active | inactive | Active | inactive | – | – | – | – | – | – | – | – | – | – | – | – | –
CC1(C)CC2=NOC(=O)C2=C(c2ccco2)O1 | inactive | inactive | inactive | inactive | inactive | – | – | – | – | – | – | – | – | – | – | – | – | –
C[C@H]1c2cccc(O)c2C(=O)C2=C(O)[C@]3(O)C(=O)C(C(N)=O)=C(O)[C@@H](N(C)C)[C@@H]3[C@@H](O)[C@@H]21.O [DOXYCYCLINE] | inactive | Active | inactive | Active | inactive | 200 | 200 | 200 | 100 | 200 | 200 | 200 | 100 | 100 | 100 | 200 | 200 | MIC [29]: 100 µg/mL; Activity [30]: Active
CC1(C)CC2=NOC(=O)C2=C(c2ccccc2)O1 | inactive | inactive | inactive | inactive | inactive | – | – | – | – | – | – | – | – | – | – | – | – | –
CC1(C)CC(=O)c2c(cc3ccccc3c2O)O1 | inactive | Active | inactive | inactive | inactive | – | – | – | – | – | – | – | – | – | – | – | – | –
CC1(C)CC(O)=C2C(=O)c3ccccc3C=C2O1 | inactive | Active | inactive | Active | inactive | – | – | – | – | – | – | – | – | – | – | – | – | –
COc1ccc(C2=C3C(=O)ON=C3CC(C)(C)O2)cc1 | inactive | Active | inactive | Active | inactive | 250 (≈ 915 µM) | 250 (≈ 915 µM) | 250 (≈ 915 µM) | 125 (≈ 457 µM) | 250 (≈ 915 µM) | 250 (≈ 915 µM) | 250 (≈ 915 µM) | 250 (≈ 915 µM) | 250 (≈ 915 µM) | 250 (≈ 915 µM) | 125 (≈ 457 µM) | 250 (≈ 915 µM) | MIC [29]: 500 µg/mL (≈ 1830 µM)
COc1cc(OC)c2c(O)c3c(cc2c1)OC(C)CC3=O (configuration not stated) | inactive | inactive | inactive | inactive | inactive | – | – | – | – | – | – | – | – | – | – | – | – | –
CC1(C)CC2=NOC(=O)C2=C(c2cccc3ccccc23)O1 | inactive | Active | inactive | Active | inactive | 250 (≈ 852 µM) | 250 (≈ 852 µM) | 250 (≈ 852 µM) | 125 (≈ 426 µM) | 500 (≈ 1700 µM) | 500 (≈ 1700 µM) | 250 (≈ 852 µM) | 500 (≈ 1700 µM) | 125 (≈ 426 µM) | 500 (≈ 1700 µM) | 125 (≈ 426 µM) | 250 (≈ 852 µM) | MIC [29]: 500 µg/mL (≈ 1700 µM)
CC1=C2C(=O)ON=C2CC(C)(C)O1 | inactive | Active | inactive | inactive | inactive | 500 (≈ 2760 µM) | 250 (≈ 1380 µM) | 250 (≈ 1380 µM) | 500 (≈ 2760 µM) | 250 (≈ 1380 µM) | 500 (≈ 2760 µM) | 125 (≈ 690 µM) | 250 (≈ 1380 µM) | 250 (≈ 1380 µM) | 500 (≈ 2760 µM) | 500 (≈ 2760 µM) | 500 (≈ 2760 µM) | MIC [29]: 500 µg/mL (≈ 2760 µM)
